Each block holds one molecule with its values, some of them ahead of it. The source made the active and inactive calls. The rule behind the calls is not given here.
Columns and labels:
[1] = molecular target: Human immunodeficiency virus type 1 reverse transcriptase (Human immunodeficiency virus 1) (UniProt Q72547); experiment: Ratio of Ki to Km for HIV1 reverse transcriptase
CCRF-CEM [2] = experiment: Drug metabolism in human CEM cells assessed as radioactive stavudine monophosphate accumulation at 2 uM after 12 hrs assessed per 10^6 cells; type: ADME, cell-based
In short: (§1)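 CEM cells (2 x 10^7/ml) in RPMI 1640 with 10% dialyzed FBS were incubated at 37°C with 2 µM [3H]analog (75 mCi/mmol) and harvested at 2, 4, 8, 12, 16 and 24 h. Cells were washed in ice-cold PBS with 20 µM dipyridamole and extracted with 15% TCA. Neutralized extracts were separated on a Partisil SAX column with an H2O to 300 mM potassium phosphate gradient and radiometric detection, reported as pmol/10^6 cells, mean ± SD of three experiments.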

CCRF-CEM [3] = experiment: Drug metabolism in human CEM cells assessed as radioactive stavudine diphosphate accumulation at 2 uM after 12 hrs assessed per 10^6 cells; type: ADME, cell-based; in short: as §1
CCRF-CEM [4] = experiment: Drug metabolism in human CEM cells assessed as radioactive stavudine triphosphate accumulation at 2 uM after 12 hrs assessed per 10^6 cells; type: ADME, cell-based; in short: as §1
CCRF-CEM [5] = experiment: Drug metabolism in human CEM cells assessed as radioactive zidovudine monophosphate accumulation at 2 uM assessed per 10^6 cells; type: ADME, cell-based; settings: TDE = time-dependent effect; in short: as §1
CCRF-CEM [6] = experiment: Drug metabolism in human CEM cells assessed as radioactive zidovudine diphosphate accumulation at 2 uM assessed per 10^6 cells; type: ADME, cell-based; settings: TDE = time-dependent effect; in short: as §1
CCRF-CEM [7] = experiment: Drug metabolism in human CEM cells assessed as radioactive zidovudine triphosphate accumulation at 2 uM assessed per 10^6 cells; type: ADME, cell-based; settings: TDE = time-dependent effect; in short: as §1
CCRF-CEM [8] = experiment: Drug metabolism in human CEM cells assessed as radioactive 2', 3'-didehydro-3'-deoxy-4'-ethynylthymidine monophosphate accumulation at 2 uM assessed per 10^6 cells; type: ADME, cell-based; settings: TDE = time-dependent effect; in short: as §1
CCRF-CEM [9] = experiment: Drug metabolism in human CEM cells assessed as radioactive 2', 3'-didehydro-3'-deoxy-4'-ethynylthymidine diphosphate accumulation at 2 uM assessed per 10^6 cells; type: ADME, cell-based; settings: TDE = time-dependent effect; in short: as §1
CCRF-CEM [10] = experiment: Drug metabolism in human CEM cells assessed as radioactive 2', 3'-didehydro-3'-deoxy-4'-ethynylthymidine triphosphate accumulation at 2 uM assessed per 10^6 cells; type: ADME, cell-based; settings: TDE = time-dependent effect; in short: as §1
CCRF-CEM [11] = experiment: Drug metabolism in human CEM cells assessed as radioactive stavudine monophosphate accumulation at 2 uM assessed per 10^6 cells; type: ADME, cell-based; settings: TDE = time-dependent effect; in short: as §1
CCRF-CEM [12] = experiment: Drug metabolism in human CEM cells assessed as radioactive stavudine diphosphate accumulation at 2 uM assessed per 10^6 cells; type: ADME, cell-based; settings: TDE = time-dependent effect; in short: as §1
CCRF-CEM [13] = experiment: Drug metabolism in human CEM cells assessed as radioactive stavudine triphosphate accumulation at 2 uM assessed per 10^6 cells; type: ADME, cell-based; settings: TDE = time-dependent effect; in short: as §1
CCRF-CEM [14] = experiment: Stability in human CEM cells assessed as intracellular radioactive phosphorylated metabolite accumulation at 2 uM incubated for 24 hrs measured after 8 hrs of compound removal assessed per 10^6 cells; type: ADME, cell-based
In short: (§2)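 CEM cells were loaded with 2 µM [3H]analog (75 mCi/mmol) for 24 h, washed, and resuspended in drug-free medium. Intracellular metabolites were then measured by SAX-HPLC with radiometric detection at 0, 2, 4, 8, 12 and 24 h after removal. Values are pmol/10^6 cells, mean ± SD of three experiments.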

CCRF-CEM [15] = experiment: Stability in human CEM cells assessed as intracellular radioactive triphosphate metabolite accumulation at 2 uM incubated for 24 hrs measured after 24 hrs of compound removal assessed per 10^6 cells; type: ADME, cell-based; in short: as §2
[16] = tested on: Human immunodeficiency virus 1; experiment: Antiviral activity against 0.1 MOI HIV1 3B infected in human TZM-b1 cells assessed as inhibition of viral replication after 24 hrs by luciferase assay; type: functional, organism-based
In short: (§3)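 TZM-bl cells in phenol red-free RPMI 1640 were infected with HIV-1 IIIB (MOI 0.1) at the time of adding drug at various concentrations, and drug and virus stayed together for 24 h. Lysate luciferase was measured with uninfected background subtracted, in quintuple wells. Inhibition was the mean signal relative to drug-free infected cells.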

[17] = tested on: Human immunodeficiency virus 1; experiment: Antiviral activity against 0.1 MOI HIV1 3B in 24 hrs pretreated human TZM-b1 cells infected 24 hrs post drug removal assessed as inhibition of viral replication at 1 to 6 uM measured 24 hrs postinfection by luciferase assay; type: functional, organism-based
In short: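 TZM-bl cells were plated in phenol red-free RPMI 1640, allowed to adhere 15–18 h at 37°C, then exposed to a range of drug concentrations for 24 h. Medium was changed to remove extracellular drug, and cells were infected with HIV-1 IIIB (MOI 0.1) at 0, 24 or 48 h after removal. Luciferase was read 24 h post-infection with uninfected-cell background subtracted, in quintuple wells, and expressed relative to no-drug wells.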

[18] = tested on: Human immunodeficiency virus 1; experiment: Antiviral activity against 0.1 MOI HIV1 3B infected in human TZM-b1 cells assessed as inhibition of viral replication at 6 uM after 24 hrs by luciferase assay; type: functional; settings: Human immunodeficiency virus 1, 3B, TZM-b1, 24 h; in short: as §3
[19] = tested on: Human immunodeficiency virus 1; experiment: Antiviral activity against 0.1 MOI HIV1 3B infected in human TZM-b1 cells assessed as inhibition of viral replication at 2 uM after 24 hrs by luciferase assay; type: functional; settings: Human immunodeficiency virus 1, 3B, TZM-b1, 24 h; in short: as §3
[20] = tested on: Human immunodeficiency virus 1; experiment: Antiviral activity against 0.1 MOI HIV1 3B in 24 hrs pretreated human TZM-b1 cells infected 24 hrs post drug removal assessed as inhibition of viral replication at 1 to 6 uM measured 24 hrs postinfection by luciferase assay
[21] = substrate: Cc1cn([C@H]2C[C@H](N=[N+]=[N-])[C@@H](CO)O2)c(=O)[nH]c1=O; settings: Homo sapiens; H9
[22] = substrate: Cc1cn([C@H]2C[C@H](N=[N+]=[N-])[C@@H](CO)O2)c(=O)[nH]c1=O; settings: Homo sapiens; H9; remark: listed apart in the source

Ki/Km [1]: 1.1
Molecule: Cc1cn([C@H]2C=C[C@@H](COP(=O)(O)OP(=O)(O)OP(=O)(O)O)O2)c(=O)[nH]c1=O

Activity (CCRF-CEM [2]): 1.2 pmol
Activity (CCRF-CEM [3]): 1.2 pmol
Activity (CCRF-CEM [4]): 1.2 pmol
Activity (CCRF-CEM [5]): tde
Activity (CCRF-CEM [6]): tde
Activity (CCRF-CEM [7]): tde
Activity (CCRF-CEM [8]): tde
Activity (CCRF-CEM [9]): tde
Activity (CCRF-CEM [10]): tde
Activity (CCRF-CEM [11]): tde
Activity (CCRF-CEM [12]): tde
Activity (CCRF-CEM [13]): tde
Stability (CCRF-CEM [14]): 0.2 pmol
Stability (CCRF-CEM [15]): Unstable
Molecule: Cc1cn([C@H]2C=C[C@@H](CO)O2)c(=O)[nH]c1=O [STAVUDINE]
inhibition [16]: Dose-dependent effect
inhibition [17]: inactive
inhibition at 6 µM [18]: 50%
inhibition at 2 µM [19]: 50%
inhibition [20]: inactive

Ki/Km [1]: 0.15
Molecule: C#C[C@@]1(COP(=O)(O)OP(=O)(O)OP(=O)(O)O)C=C[C@H](n2cc(C)c(=O)[nH]c2=O)O1

B1: Thymidine kinase, cytosolic (Homo sapiens), P04183 (protein)
chain: MSCINLPTVLPGSPSKTRGQIQVILGPMFSGKSTELMRRVRRFQIAQYKCLVIKYAKDTRYSSSFCTHDRNTMEALPACLLRDVAQEALGVAVIGIDEGQFFPDIVEFCEAMANAGKTVIVAALDGTFQRKPFGAILNLVPLAESVVKLTAVCMECFREAAYTKRLGTEKEVEVIGGADKYHSVCRLCYFKKASGQPAGPDNKENCPVPGKPGEAVAARKLFAPQQILQCSPAN
Km [21]: 2.9 µM
Km [22]: 3 µM

Source: ChEMBL document CHEMBL1137646, “Intracellular metabolism and persistence of the anti-human immunodeficiency virus activity of 2',3'-didehydro-3'-deoxy-4'-ethynylthymidine, a novel thymidine analog” (Antimicrob Agents Chemother, 2007)
